Test results: ChEMBL document CHEMBL4190353, “Synthesis, structure-activity relationships and preliminary mechanism of action of novel water-soluble 4-quinolone-3-carboxamides as antiproliferative agents” (Eur J Med Chem, 2017)
Calls of active or inactive are those of the source. No cut-off for these calls is given here.

Tests used:
[1] = test system: RKO; test: Cytotoxicity against human RKO cells assessed as reduction in cell viability incubated for 24 hrs by MTT assay; format: functional, cell-based
In short: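 Cells were kept in McCoy's 5A with 10% fetal bovine serum, streptomycin and 100 units·mL⁻¹ penicillin at 37 °C under 5% CO₂/95% air. Viability was read by MTT optical density. IC50 is the concentration that lowers optical density by 50% relative to untreated cells. Values are means with SD of at least three independent determinations.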

[2] = test system: HCT-116; test: Inhibition of colony formation of human HCT116 cells incubated for 24 hrs by crystal violet staining based photography; format: functional, cell-based
In short: (§1)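 Cells (HCT116, RKO, HCT116 p53-/-, HCT116 Bax-/-) seeded at 300 per well in 12-well plates for 48 h, then treated 24 h. Drug medium replaced with fresh medium; about 10 days later colonies stained 15 min with crystal violet, photographed and counted. Run in triplicate.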

[3] = test system: HCT-116; test: Induction of apoptosis in human HCT116 cells assessed as early apoptotic cells level at 4 uM incubated for 24 hrs by Annexin V-FITC/PI staining based cytometry (reference value: 1.3%); format: functional
[4] = test system: HCT-116; test: Induction of apoptosis in human HCT116 cells assessed as G1 phase cells level at 4 uM incubated for 24 hrs by […]PI staining based cytometry (reference value: 65.2%); format: functional
In short: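 Cells were treated for 24 h, then fixed in 75% ethanol at -20 °C overnight. RNA was digested with 0.2 mg/mL RNase A for 30 min at 37 °C. Cells were stained with 50 µg/mL PI for 30 min in the dark, and DNA content was read by flow cytometry.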

[5] = test system: HCT-116; test: Induction of apoptosis in human HCT116 cells assessed as increase in cleaved PARP level at 4 uM incubated for 24 hrs by Western blot method; format: functional, cell-based
In short: (§2)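 Lysates were made in SDS buffer (2% SDS, 50 mM Tris-HCl pH 6.8) and quantified by BCA. Equal protein was run on 10% SDS-PAGE and transferred to PVDF. Membranes were blocked in 5% milk, probed overnight at 4 °C for cleaved PARP (1:1000) with GAPDH (1:5000), and detected with HRP secondary antibody and ECL.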

[6] = test system: HCT-116; test: Induction of apoptosis in human HCT116 cells assessed as early apoptotic cells level incubated for 48 hrs by Annexin V-FITC/PI staining based cytometry (reference value: 1.1%); format: functional
[7] = test system: HCT-116; test: Induction of apoptosis in human HCT116 cells assessed as increase in cleaved PARP level incubated for 48 hrs by Western blot method; format: functional, cell-based; in short: as §2
[8] = test system: HCT-116; test: Induction of apoptosis in Bax-/- human HCT116 cells assessed as late apoptotic cells level incubated for 48 hrs by Annexin V-FITC/PI staining based cytometry (reference value: 0.1%); format: functional
In short: (§3)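 Cells were plated at 5×10^5 per well and treated once 80% confluent. After trypsinisation and two washes in ice-cold PBS (pH 7.4), cells were stained with Annexin V-FITC and PI for 15 min at room temperature in the dark. Analysis was by flow cytometry. The legend gives vehicle or 4 µM for the p53-/- and Bax-/- lines.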

[9] = test system: HCT-116; test: Induction of apoptosis in Bax-/- human HCT116 cells assessed as viable cells level pre-incubated with 20 uM pan-caspase inhibitor Z-VAD-FMK for 5 hrs followed by compound addition and further incubated for 48 hrs by Annexin V-FITC/PI staining based cytometry (reference value: 92.9%); format: functional
[10] = test system: HCT-116; test: Induction of apoptosis in Bax-/- human HCT116 cells assessed as late apoptotic cells level pre-incubated with 20 uM pan-caspase inhibitor Z-VAD-FMK for 5 hrs followed by compound addition and further incubated for 48 hrs by Annexin V-FITC/PI staining based cytometry (reference value: 0.1%); format: functional; design: scale not given: the % may be the effect or the level left
[11] = test system: HCT-116; test: Induction of apoptosis in Bax-/- human HCT116 cells assessed as necrotic cells level pre-incubated with 20 uM pan-caspase inhibitor Z-VAD-FMK for 5 hrs followed by compound addition and further incubated for 48 hrs by Annexin V-FITC/PI staining based cytometry (reference value: 0.2%); format: functional; design: scale not given: the % may be the effect or the level left
[12] = test system: HCT-116; test: Induction of apoptosis in p53-/- human HCT116 cells assessed as increase in cleaved PARP level at 4 to 16 uM by Western blot method; format: functional, cell-based; in short: as §2
[13] = test system: HCT-116; test: Induction of apoptosis in p53-/- human HCT116 cells assessed as viable cells level at 4 uM incubated for 48 hrs by Annexin V-FITC/PI staining based cytometry (reference value: 96.2%); format: functional
In short: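 HCT116 p53-/- cells (Vogelstein line) in McCoy's 5A with 10% FBS, 37 °C, 5% CO2. Seeded at 5×10^5 in 6-well plates, treated with vehicle or 4 μM at 80% confluence. After treatment, trypsinised, washed twice in ice-cold PBS pH 7.4, and stained in binding buffer with Annexin V-FITC and PI for 15 min at room temperature in the dark. Read by flow cytometry.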

[14] = test system: HCT-116; test: Induction of apoptosis in Bax-/- human HCT116 cells assessed as necrotic cells level at 4 uM incubated for 48 hrs by Annexin V-FITC/PI staining based cytometry (reference value: 0.3%); format: functional; in short: as §3
[15] = test system: HCT-116; test: Cytotoxicity against Bax-/- human HCT116 cells assessed as reduction in cell viability incubated for 24 hrs by CCK8 assay; format: functional, cell-based
In short: (§4)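 Cells were seeded at 3×10^4 per well, grown 24 h, then exposed to increasing concentrations for 24 h. CCK-8 reagent was added for 1 h at 37 °C and absorbance was read at 450 nm. Cells were kept in McCoy's 5A with 10% FBS, and n=3.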

[16] = test system: HCT-116; test: Cytotoxicity against p53-/- human HCT116 cells assessed as reduction in cell viability incubated for 24 hrs by CCK8 assay; format: functional, cell-based; in short: as §4
[17] = test system: HCT-116; test: Inhibition of colony formation of human HCT116 cells incubated for 24 hrs and measured after 10 days post dose in fresh medium by crystal violet staining based photography; format: functional, cell-based; in short: as §1
[18] = test system: HCT-116; test: Inhibition of colony formation of human HCT116 cells pre-treated with 7.5 mM L-NAC for 2 hrs followed by 16 to 32 uM compound addition and further incubated for 24 hrs and measured after 10 days post dose in fresh medium by crystal violet staining based photography; format: functional, cell-based
In short: (§5)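 HCT116 seeded at about 300 per well in 12-well plates and grown 2 h. Pre-treated 2 h with H2O, 7.5 mM L-NAC or GSH, then exposed to compound for 24 h. Colonies grown 10 days in fresh medium, stained with crystal violet and counted. Triplicate wells.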

[19] = test system: HCT-116; test: Inhibition of colony formation of human HCT116 cells pre-treated with 7.5 mM GSH for 2 hrs followed by 16 to 32 uM compound addition and further incubated for 24 hrs and measured after 10 days post dose in fresh medium by crystal violet staining based photography; format: functional, cell-based; in short: as §5
[20] = test system: HCT-116; test: Cytotoxicity in human HCT116 cells assessed as reduction in cell viability pre-treated with 7.5 mM L-NAC followed by 16 to 32 uM compound addition and further incubated for 24 hrs by CCK8 assay; format: functional, cell-based
In short: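 HCT116 cells were pretreated with H2O, 7.5 mM L-NAC or 7.5 mM GSH, then exposed to 4, 16 or 32 µM for 24 h. Viability was read by CCK-8, with 1 h reagent incubation at 37 °C and absorbance at 450 nm. n=3.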

[21] = test system: HCT-116; test: Induction of apoptosis in human HCT116 cells assessed as increase in cleaved PARP level at 4 to 8 uM incubated for 24 hrs by Western blot method; format: functional, cell-based; in short: as §2

In the case of `CCN(CC)CCCNC(=O)c1cn(CCCc2ccccc2)c2cc(Cl)ccc2c1=O.Cl`, the IC50 [1] is reported as 4.87 µM, the inhibition [2] is reported as “Dose-dependent effect” and the Activity [3] is reported as 38.2%. The Activity [4] was 42.4%, the Activity [5] was “Active” and the Activity [6] was 29.4%. For the same molecule, the Activity [7] was “Active”, the Activity [8] was 1.7% and the Activity [9] was 87.7%. The Activity [10] was 0.9%, the Activity [11] was 1.2% and the Activity [12] was “Active”. The Activity [13] was 72.1%, the Activity [14] was 2.1% and the Activity [15] was “Dose-dependent effect”. The Activity [16] was “Dose-dependent effect”, the inhibition [17] was “Dose-dependent effect” and the inhibition [18] was “inactive”. For the same molecule, the inhibition [19] was “inactive”, the Activity [20] was “inactive” and the Activity [21] was “Active”.
